Assay results taken from ChEMBL document CHEMBL4837264, “Rational Design, Optimization, and Biological Evaluation of Novel MEK4 Inhibitors against Pancreatic Adenocarcinoma” (ACS Med Chem Lett, 2021).
Active and inactive are the calls of the source.

Key:
[1] = biological target: RAF proto-oncogene serine/threonine-protein kinase (Homo sapiens) (UniProt P04049); assay: Inhibition of wild type partial length human RAF(I330 to T640 residues) expressed in bacterial expression system at 10 uM measured by Kinomescan assay
Sequence of RAF proto-oncogene serine/threonine-protein kinase (Homo sapiens) (P04049 whole entry, the tested form may be a part): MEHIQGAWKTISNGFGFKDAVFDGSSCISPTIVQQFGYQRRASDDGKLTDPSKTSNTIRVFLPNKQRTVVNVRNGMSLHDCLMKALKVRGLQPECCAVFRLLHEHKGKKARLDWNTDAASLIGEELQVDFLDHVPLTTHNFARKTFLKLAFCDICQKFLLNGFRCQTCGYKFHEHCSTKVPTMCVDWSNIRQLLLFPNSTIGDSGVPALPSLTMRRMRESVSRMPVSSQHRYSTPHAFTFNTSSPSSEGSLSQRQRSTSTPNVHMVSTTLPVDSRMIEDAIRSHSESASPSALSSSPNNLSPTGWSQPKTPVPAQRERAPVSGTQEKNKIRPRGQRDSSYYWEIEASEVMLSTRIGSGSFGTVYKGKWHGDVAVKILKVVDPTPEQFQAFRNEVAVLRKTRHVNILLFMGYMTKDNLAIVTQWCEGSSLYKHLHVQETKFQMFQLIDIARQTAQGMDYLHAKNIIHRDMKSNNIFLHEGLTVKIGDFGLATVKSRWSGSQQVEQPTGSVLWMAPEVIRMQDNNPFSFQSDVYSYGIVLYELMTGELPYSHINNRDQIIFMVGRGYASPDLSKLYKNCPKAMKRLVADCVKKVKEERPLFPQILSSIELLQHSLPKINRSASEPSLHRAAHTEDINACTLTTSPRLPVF
Method in brief: (§1)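 Kinome-wide binding scan on the scanEDGE DiscoverX platform, covering 97 kinases, each tested at a single compound concentration of 10 μM.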

[2] = biological target: Serine/threonine-protein kinase B-raf (Homo sapiens) (UniProt P15056); assay: Inhibition of wild type partial length human BRAF (S429 to E741) expressed in mammalian expression system at 10 uM measured by Kinomescan assay; method in brief: as §1
Sequence of Serine/threonine-protein kinase B-raf (Homo sapiens) (P15056 whole entry, the tested form may be a part): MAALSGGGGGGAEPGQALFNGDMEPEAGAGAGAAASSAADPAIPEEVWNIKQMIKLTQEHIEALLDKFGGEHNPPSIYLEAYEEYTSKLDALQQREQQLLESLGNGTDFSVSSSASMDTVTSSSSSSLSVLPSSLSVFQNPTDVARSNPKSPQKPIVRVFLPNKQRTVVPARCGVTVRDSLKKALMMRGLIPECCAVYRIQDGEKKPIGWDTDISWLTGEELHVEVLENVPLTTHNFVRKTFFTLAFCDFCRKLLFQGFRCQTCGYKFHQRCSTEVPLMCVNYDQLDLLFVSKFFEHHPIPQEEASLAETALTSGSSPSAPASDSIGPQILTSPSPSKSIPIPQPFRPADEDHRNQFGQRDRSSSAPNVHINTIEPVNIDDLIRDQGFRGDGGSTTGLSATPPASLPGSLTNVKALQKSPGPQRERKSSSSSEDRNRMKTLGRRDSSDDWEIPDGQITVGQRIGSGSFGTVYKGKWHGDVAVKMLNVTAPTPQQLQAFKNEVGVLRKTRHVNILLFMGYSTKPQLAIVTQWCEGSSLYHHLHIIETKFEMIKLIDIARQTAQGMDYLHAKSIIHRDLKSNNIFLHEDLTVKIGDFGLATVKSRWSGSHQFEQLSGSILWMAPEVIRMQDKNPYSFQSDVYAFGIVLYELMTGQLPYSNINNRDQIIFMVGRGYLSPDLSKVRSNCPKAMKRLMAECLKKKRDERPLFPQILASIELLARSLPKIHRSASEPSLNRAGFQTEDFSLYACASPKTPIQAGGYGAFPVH

[3] = biological target: Mitogen-activated protein kinase 3 (Homo sapiens) (UniProt P27361); assay: Inhibition of wild type full length human ERK1 (M1 to P397 residues) expressed in bacterial expression system at 10 uM measured by Kinomescan assay; method in brief: as §1
Sequence of Mitogen-activated protein kinase 3 (Homo sapiens) (P27361 whole entry, the tested form may be a part): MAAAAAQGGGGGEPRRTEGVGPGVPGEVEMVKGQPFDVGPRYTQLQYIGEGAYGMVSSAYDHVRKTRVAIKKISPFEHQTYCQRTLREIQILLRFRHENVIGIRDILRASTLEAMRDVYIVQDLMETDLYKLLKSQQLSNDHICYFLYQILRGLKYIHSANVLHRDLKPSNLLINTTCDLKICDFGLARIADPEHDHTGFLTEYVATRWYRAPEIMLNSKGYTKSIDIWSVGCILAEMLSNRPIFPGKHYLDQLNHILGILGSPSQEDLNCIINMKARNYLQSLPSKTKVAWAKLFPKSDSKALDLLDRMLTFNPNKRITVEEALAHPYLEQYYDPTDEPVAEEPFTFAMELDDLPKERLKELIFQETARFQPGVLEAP

Measured: inhibition

NC(=O)c1ccc(NS(=O)(=O)c2cccc(-c3n[nH]c4cc(F)ccc34)c2)cc1
inactive: all assays above
